Data from ChEMBL document CHEMBL1121999 (J Med Chem, 1982).
Activity calls are given as the source filed them. The calls are words filed in the database; no cut-off is given here.

Experiments:
[1] = target: GABA transporter (Rattus norvegicus) (UniProt P31647+P23978+P31646+P48056); assay: In vitro maximal effect for synaptosomal GABA uptake at 100 uM; format: functional
Procedure, shortened: (§1)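 Rat whole brain minus cerebellum was homogenized at 4 °C in 0.32 M sucrose and spun at 1000g for 10 min, then at 27000g for 20 min to give the P₂ synaptosome pellet. Uptake and transaminase were measured together: 100 μM compound with 25 μM [³H]GABA in Krebs-Ringer phosphate buffer, 10 min at room temperature. Reactions were stopped with 1 mM GABA plus 1 mM succinic acid and centrifuged. Supernatant went onto Dowex 50 and tissue radioactivity was counted. Results are given as % of drug-free control.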

Rattus norvegicus = species on record: Rattus norvegicus; assay: […] effect on [3H]-GABA release from rat cortical synaptosomes at 100 uM (No effect); format: functional; details: Brain
[2] = target: 4-aminobutyrate aminotransferase, mitochondrial (Rattus norvegicus) (UniProt P50554); assay: In vitro inhibition of succinate formation in the synaptosomal Gamma-amino-N-butyrate transaminase assay at 100 uM; format: functional; procedure, shortened: as §1
Chain of 4-aminobutyrate aminotransferase, mitochondrial (Rattus norvegicus) (P50554 28-500 limits assumed): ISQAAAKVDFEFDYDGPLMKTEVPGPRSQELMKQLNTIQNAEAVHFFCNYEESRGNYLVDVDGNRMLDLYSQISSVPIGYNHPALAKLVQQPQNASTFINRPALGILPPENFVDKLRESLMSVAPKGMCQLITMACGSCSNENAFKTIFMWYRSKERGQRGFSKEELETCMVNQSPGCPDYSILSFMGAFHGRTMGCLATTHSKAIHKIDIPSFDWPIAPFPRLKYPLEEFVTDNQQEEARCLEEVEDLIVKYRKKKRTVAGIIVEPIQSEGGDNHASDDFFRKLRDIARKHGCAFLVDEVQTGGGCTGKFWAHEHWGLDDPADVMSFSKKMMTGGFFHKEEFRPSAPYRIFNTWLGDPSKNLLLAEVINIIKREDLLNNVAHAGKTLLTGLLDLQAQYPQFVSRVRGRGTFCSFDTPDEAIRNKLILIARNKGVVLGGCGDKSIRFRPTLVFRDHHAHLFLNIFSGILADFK

[3] = target: GABA-A receptor; anion channel; assay: Inhibition of 2 nM [3H]muscimol binding to Gamma-aminobutyric acid (GABA-A) receptor in rat brain crude synaptic membranes; format: cell membranes, Membrane

Chain of GABA transporter (Rattus norvegicus) (P31646 whole entry, looked up): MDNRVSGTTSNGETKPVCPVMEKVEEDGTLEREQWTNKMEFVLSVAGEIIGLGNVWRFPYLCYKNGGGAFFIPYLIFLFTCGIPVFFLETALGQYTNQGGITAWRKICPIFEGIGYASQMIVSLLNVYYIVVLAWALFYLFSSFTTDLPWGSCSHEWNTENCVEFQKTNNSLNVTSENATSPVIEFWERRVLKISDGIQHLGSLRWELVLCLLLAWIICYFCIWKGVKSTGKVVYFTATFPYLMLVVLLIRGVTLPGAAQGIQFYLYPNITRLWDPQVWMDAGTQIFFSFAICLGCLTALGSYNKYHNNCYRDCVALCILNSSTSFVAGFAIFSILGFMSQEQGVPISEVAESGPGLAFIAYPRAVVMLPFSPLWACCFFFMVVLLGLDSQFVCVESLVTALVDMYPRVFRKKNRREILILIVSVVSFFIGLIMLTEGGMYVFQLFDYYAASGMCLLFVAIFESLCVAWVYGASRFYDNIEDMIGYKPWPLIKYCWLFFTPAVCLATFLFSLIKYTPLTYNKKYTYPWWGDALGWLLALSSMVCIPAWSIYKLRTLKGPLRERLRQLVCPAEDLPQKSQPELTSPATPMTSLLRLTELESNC
Chain of GABA transporter (Rattus norvegicus) (P31647 whole entry, looked up): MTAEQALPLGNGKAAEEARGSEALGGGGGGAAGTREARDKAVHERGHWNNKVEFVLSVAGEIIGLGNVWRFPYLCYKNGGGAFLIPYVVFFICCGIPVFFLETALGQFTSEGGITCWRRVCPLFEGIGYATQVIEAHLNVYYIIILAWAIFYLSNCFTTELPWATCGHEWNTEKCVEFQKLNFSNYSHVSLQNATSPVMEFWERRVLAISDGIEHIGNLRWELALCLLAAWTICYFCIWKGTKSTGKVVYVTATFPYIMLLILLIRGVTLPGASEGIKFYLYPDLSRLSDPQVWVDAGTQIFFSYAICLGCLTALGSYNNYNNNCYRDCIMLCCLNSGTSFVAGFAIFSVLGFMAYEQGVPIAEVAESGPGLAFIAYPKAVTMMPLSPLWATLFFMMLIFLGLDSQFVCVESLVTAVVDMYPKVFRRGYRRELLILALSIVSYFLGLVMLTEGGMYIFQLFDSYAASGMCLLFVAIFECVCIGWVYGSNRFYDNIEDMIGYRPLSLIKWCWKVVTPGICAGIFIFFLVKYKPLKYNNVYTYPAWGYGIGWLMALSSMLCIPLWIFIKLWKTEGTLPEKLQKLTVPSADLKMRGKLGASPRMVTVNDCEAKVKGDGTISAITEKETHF
Chain of GABA transporter (Rattus norvegicus) (P48056 whole entry, looked up): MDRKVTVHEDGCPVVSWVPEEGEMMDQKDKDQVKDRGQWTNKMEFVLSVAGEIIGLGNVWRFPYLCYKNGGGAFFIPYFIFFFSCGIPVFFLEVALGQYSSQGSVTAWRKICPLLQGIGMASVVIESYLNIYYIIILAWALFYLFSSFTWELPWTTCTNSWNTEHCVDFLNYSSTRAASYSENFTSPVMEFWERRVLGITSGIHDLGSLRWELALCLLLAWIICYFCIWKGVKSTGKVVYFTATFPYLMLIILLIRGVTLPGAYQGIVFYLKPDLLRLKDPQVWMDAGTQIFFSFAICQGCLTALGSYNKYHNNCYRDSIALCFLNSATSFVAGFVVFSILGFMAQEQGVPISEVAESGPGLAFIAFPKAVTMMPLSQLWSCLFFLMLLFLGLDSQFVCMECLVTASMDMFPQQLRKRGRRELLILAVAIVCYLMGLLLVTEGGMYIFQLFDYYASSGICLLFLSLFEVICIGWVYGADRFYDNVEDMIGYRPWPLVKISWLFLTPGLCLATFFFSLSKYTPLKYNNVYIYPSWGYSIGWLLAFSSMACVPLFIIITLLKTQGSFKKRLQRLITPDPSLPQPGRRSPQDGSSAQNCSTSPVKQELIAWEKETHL

## CN(C)Cc1ccc2c(c1)NC(=O)N(C)S2(=O)=O
[1]
  Effect: 30%
Rattus norvegicus
  Activity: inactive
[2]
  inhibition: 30%
[3]
  IC50: > 20 µM

## CC1=NS(=O)(=O)c2ccc(CN(C)C)cc2N1
[1]
  Effect: 30%
Rattus norvegicus
  Activity: inactive
[2]
  inhibition: 30%
[3]
  IC50: > 20 µM

## CC1=NS(=O)(=O)c2ccc(CN)cc2N1
[1]
  Effect: 30%
Rattus norvegicus
  Activity: inactive
[2]
  inhibition: 30%
[3]
  IC50: > 20 µM

## O=C(O)C1CCCNC1 (stereo unspecified)
[2]
  inhibition: 70%

## CN1C(=O)Nc2cc(CN)ccc2S1(=O)=O
[1]
  Effect: 30%
Rattus norvegicus
  Activity: inactive
[2]
  inhibition: 30%
[3]
  IC50: > 20 µM

## CN1C(=O)Nc2cccc(CN)c2S1(=O)=O
[1]
  Effect: 30%
Rattus norvegicus
  Activity: inactive
[2]
  inhibition: 30%
[3]
  IC50: > 20 µM

## NC(=O)C(=O)O
[2]
  inhibition: 60%

## CC1=NS(=O)(=O)c2c(CN)cccc2N1
[1]
  Effect: 30%
Rattus norvegicus
  Activity: inactive
[2]
  inhibition: 30%
[3]
  IC50: > 20 µM
